Measured values as given in ChEMBL document CHEMBL4219224, “Structure based drug design and in vitro metabolism study: Discovery of N-(4-methylthiophenyl)-N,2-dimethyl-cyclopenta[d]pyrimidine as a potent microtubule targeting agent” (Bioorg Med Chem, 2018).

Key:
MDA-MB-435 = assay: Growth inhibition of human MDA-MB-435 cells incubated for 48 hrs by sulforhodamine B assay; assay type: functional; details: MDA-MB-435, 48 h
HeLa = assay: Resistance index, ratio of IC50 for human HeLa cells expressing wild type beta3 tubulin to IC50 for human HeLa cells; assay type: functional
How it was run: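 Antiproliferative IC50 by SRB assay (cellular protein) in each isogenic pair: SK-OV-3 parental versus Pgp-expressing, and parental HeLa versus wild-type βIII-tubulin-expressing HeLa. Rr is the IC50 ratio of the modified line to the parental line. At least three independent experiments, each in triplicate, mean ± SD.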

NCI-H322M = assay: Growth inhibition of human NCI-H322M cells incubated for 48 hrs by sulforhodamine B assay; assay type: functional
K562 = assay: Growth inhibition of human K562 cells incubated for 48 hrs by sulforhodamine B assay; assay type: functional; details: K562, 48 h
NCI-H522 = assay: Growth inhibition of human NCI-H522 cells incubated for 48 hrs by sulforhodamine B assay; assay type: functional; details: NCI-H522, 48 h
OVCAR-3 = assay: Growth inhibition of human OVCAR3 cells incubated for 48 hrs by sulforhodamine B assay; assay type: functional; details: OVCAR-3, 48 h
ACHN = assay: Growth inhibition of human ACHN cells incubated for 48 hrs by sulforhodamine B assay; assay type: functional
[1] = Antiproliferative activity against human SKOV3-MDR1-M6/6 cells by SRB assay; assay type: functional
[2] = Induction of microtubule depolymerization in rat A10 cells by indirect immunofluorescence method; assay type: cell-based
How it was run: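 A-10 cells, which arrest in interphase, used to score loss of interphase microtubules. EC50 values calculated per an earlier method, minimum of three independent experiments.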

SK-MEL-5 = assay: Growth inhibition of human SK-MEL-5 cells incubated for 48 hrs by sulforhodamine B assay; assay type: functional; details: SK-MEL-5, 48 h
NCI-H460 = assay: Growth inhibition of human NCI-H460 cells incubated for 48 hrs by sulforhodamine B assay; assay type: functional; details: NCI-H460, 48 h
Bos taurus = organism: Bos taurus; assay: Inhibition of [3H]colchicine binding to bovine brain tubulin at 5 uM measured after 10 mins by scintillation counting method relative to control
How it was run: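 Reactions of 0.1 mL held 1.0 μM bovine brain tubulin, 5.0 μM [3H]colchicine, inhibitor at 1.0 or 5.0 μM, colchicine-binding stabilizing components and 5% DMSO, assembled on ice with tubulin added last. Incubated 10 min at 37 °C, stopped with ice water, filtered through DEAE-cellulose filters. Bound radiolabel counted by scintillation.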

SK-MEL-28 = assay: Growth inhibition of human SK-MEL-28 cells incubated for 48 hrs by sulforhodamine B assay; assay type: functional; details: SK-MEL-28, 48 h
MDA-MB-468 = assay: Growth inhibition of human MDA-MB-468 cells incubated for 48 hrs by sulforhodamine B assay; assay type: functional; details: MDA-MB-468, 48 h
HCC 2998 = assay: Growth inhibition of human HCC2998 cells incubated for 48 hrs by sulforhodamine B assay; assay type: functional; details: HCC 2998, 48 h
OVCAR-5 = assay: Growth inhibition of human OVCAR5 cells incubated for 48 hrs by sulforhodamine B assay; assay type: functional; details: OVCAR-5, 48 h
SNB-19 = assay: Growth inhibition of human SNB19 cells incubated for 48 hrs by sulforhodamine B assay; assay type: functional; details: SNB-19, 48 h
[3] = Stability in human liver microsome assessed as parent compound remaining at 20 uM after 60 mins in presence of NADPH by LC-MS/MS analysis; assay type: ADME; details: liver microsomes, read-out: Stability
How it was run: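 Human liver microsomes (both genders; 1.0 mg/mL) in 100 mM PBS pH 7.4 with 3 mM MgCl2 and 10 mM NADPH, preincubated at 37 °C. Reaction started with compound at 20 μM final (from DMSO stock); propranolol 5 μM as control. Aliquots at 0 and 60 min quenched in ice-cold ACN. Analysed by LC/MS/MS on a C18 column, 5–75% B gradient over 30 min, ESI.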

HCT-15 = assay: Growth inhibition of human HCT15 cells incubated for 48 hrs by sulforhodamine B assay; assay type: functional; details: HCT-15, 48 h
DU-145 = assay: Growth inhibition of human DU145 cells incubated for 48 hrs by sulforhodamine B assay; assay type: functional; details: DU-145, 48 h
NCI/ADR-RES = assay: Growth inhibition of human NCI/ADR-RES cells incubated for 48 hrs by sulforhodamine B assay; assay type: functional
RPMI-8226 = assay: Growth inhibition of human RPMI8226 cells incubated for 48 hrs by sulforhodamine B assay; assay type: functional; details: RPMI-8226, 48 h
SR = assay: Growth inhibition of human SR cells incubated for 48 hrs by sulforhodamine B assay; assay type: functional
Hs-578T = assay: Growth inhibition of human Hs578T cells incubated for 48 hrs by sulforhodamine B assay; assay type: functional
[4] = Inhibition of bovine brain tubulin polymerization assessed as reduction in tubulin assembly pretreated for 15 mins followed by GTP addition by spectrophotometric method; design: species or system Bos taurus
How it was run: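 Placed on ice, then 0.4 mM GTP (final) added. Turbidity read at 350 nm after a jump from 0 °C to 30 °C.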

HOP-62 = assay: Growth inhibition of human HOP62 cells incubated for 48 hrs by sulforhodamine B assay; assay type: functional; details: HOP-62, 48 h

With `CSc1ccc(N(C)c2nc(C)nc3c2CCC3)cc1` the GI50 (MDA-MB-435) was under 10 nM, the “Ratio IC50” value (HeLa) was 0.8 and the GI50 (NCI-H322M) was over 10000 nM. It also gave a GI50 (K562) of under 10 nM, a GI50 (NCI-H522) of under 10 nM and a GI50 (OVCAR-3) of under 10 nM. It also gave a GI50 (ACHN) of under 10 nM, an IC50 [1] of 9.3 nM and an EC50 [2] of 13 nM. The GI50 (SK-MEL-5) was under 10 nM, the GI50 (NCI-H460) was under 10 nM and the inhibition (Bos taurus) was 92%. For the same compound, the GI50 (SK-MEL-28) was over 10000 nM, the GI50 (MDA-MB-468) was under 10 nM and the GI50 (HCC 2998) was under 10 nM. The GI50 (OVCAR-5) was over 10000 nM, the GI50 (SNB-19) was under 10 nM and the remaining at 1 h, 20 µM [3] was 46.4%. It also gave a GI50 (HCT-15) of under 10 nM, a GI50 (DU-145) of under 10 nM and a GI50 (NCI/ADR-RES) of under 10 nM. It also gave a GI50 (RPMI-8226) of under 10 nM, a GI50 (SR) of under 10 nM and a GI50 (Hs-578T) of under 10 nM. For the same compound, the IC50 [4] was 1300 nM and the GI50 (HOP-62) was under 10 nM.
